# Source: ChEMBL document CHEMBL4325889, “Natural products hybrids: 3,5,4'-Trimethoxystilbene-5,6,7-trimethoxyflavone chimeric analogs as potential cytotoxic agents against diverse human cancer cells” (Eur J Med Chem, 2019)
# Experiments:
# Format in all cases: functional
# [1] = tested on: NCI-H460; experiment: Growth inhibition of human NCI-H460 cells at 10 uM after 48 hrs by SRB assay relative to control; conditions: NCI-H460, 48 h, read-out: GI
# How it was run: (§1)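 Screened at the National Cancer Institute by the standard NCI protocol using the sulforhodamine B assay, which measures cellular protein. Single dose of 10 µM. Result is percent growth inhibition; values above 100% mean cell number fell below the initial population. Values are the average of duplicates.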
# [2] = tested on: SR; experiment: Growth inhibition of human SR cells at 10 uM after 48 hrs by SRB assay relative to control; conditions: read-out: GI
# How it was run: (§2)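 NCI screen against its human cancer cell line panel by the standard NCI protocol, SRB protein stain. Single dose of 10 μM. Percent growth inhibition versus control; values above 100% mean the cell population fell below the starting number. Each value is the mean of duplicates.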
# [3] = tested on: OVCAR-4; experiment: Growth inhibition of human OVCAR4 cells at 10 uM after 48 hrs by SRB assay relative to control; conditions: OVCAR-4, 48 h, read-out: GI; how it was run: as §1
# [4] = tested on: OVCAR-3; experiment: Growth inhibition of human OVCAR3 cells at 10 uM after 48 hrs by SRB assay relative to control; conditions: OVCAR-3, 48 h, read-out: GI; how it was run: as §1
# [5] = tested on: HT-29; experiment: Growth inhibition of human HT-29 cells at 10 uM after 48 hrs by SRB assay relative to control; conditions: HT-29, 48 h, read-out: GI; how it was run: as §1
# [6] = tested on: COLO 205; experiment: Growth inhibition of human COLO205 cells at 10 uM after 48 hrs by SRB assay relative to control; conditions: COLO 205, 48 h, read-out: GI; how it was run: as §1
# [7] = tested on: NCI-H522; experiment: Growth inhibition of human NCI-H522 cells at 10 uM after 48 hrs by SRB assay relative to control; conditions: NCI-H522, 48 h, read-out: GI; how it was run: as §1
# [8] = tested on: CCRF-CEM; experiment: Growth inhibition of human CCRF-CEM cells at 10 uM after 48 hrs by SRB assay relative to control; conditions: read-out: GI; how it was run: as §1
# [9] = tested on: NCI-H322M; experiment: Growth inhibition of human NCI-H322M cells at 10 uM after 48 hrs by SRB assay relative to control; conditions: read-out: GI; how it was run: as §1
# [10] = tested on: U-251; experiment: Growth inhibition of human U251 cells at 10 uM after 48 hrs by SRB assay relative to control; conditions: U-251, 48 h, read-out: GI; how it was run: as §2
# [11] = tested on: UACC-62; experiment: Growth inhibition of human UACC62 cells at 10 uM after 48 hrs by SRB assay relative to control; conditions: UACC-62, 48 h, read-out: GI; how it was run: as §2
# [12] = tested on: NCI-H23; experiment: Growth inhibition of human NCI-H23 cells at 10 uM after 48 hrs by SRB assay relative to control; conditions: NCI-H23, 48 h, read-out: GI; how it was run: as §1
# [13] = tested on: BT-549; experiment: Growth inhibition of human BT549 cells at 10 uM after 48 hrs by SRB assay relative to control; conditions: BT-549, 48 h, read-out: GI; how it was run: as §1
# [14] = tested on: HCC 2998; experiment: Growth inhibition of human HCC2998 cells at 10 uM after 48 hrs by SRB assay relative to control; conditions: HCC 2998, 48 h, read-out: GI; how it was run: as §1
# [15] = tested on: SF-295; experiment: Growth inhibition of human SF295 cells at 10 uM after 48 hrs by SRB assay relative to control; conditions: SF-295, 48 h, read-out: GI; how it was run: as §1
# [16] = tested on: A549; experiment: Growth inhibition of human A549 cells at 10 uM after 48 hrs by SRB assay relative to control; conditions: A549, 48 h, read-out: GI; how it was run: as §1
# [17] = tested on: SK-MEL-5; experiment: Growth inhibition of human SK-MEL-5 cells at 10 uM after 48 hrs by SRB assay relative to control; conditions: SK-MEL-5, 48 h, read-out: GI; how it was run: as §1
# [18] = tested on: NCI-H226; experiment: Growth inhibition of human NCI-H226 cells at 10 uM after 48 hrs by SRB assay relative to control; conditions: NCI-H226, 48 h, read-out: GI; how it was run: as §1
# [19] = tested on: MDA-MB-435; experiment: Growth inhibition of human MDA-MB-435 cells at 10 uM after 48 hrs by SRB assay relative to control; conditions: MDA-MB-435, 48 h, read-out: GI; how it was run: as §1
# [20] = tested on: TK-10; experiment: Growth inhibition of human TK10 cells at 10 uM after 48 hrs by SRB assay relative to control; conditions: TK-10, 48 h, read-out: GI; how it was run: as §2
Compound,inhibition of growth at 10 µM [1],inhibition of growth at 10 µM [2],inhibition of growth at 10 µM [3],inhibition of growth at 10 µM [4],inhibition of growth at 10 µM [5],inhibition of growth at 10 µM [6],inhibition of growth at 10 µM [7],inhibition of growth at 10 µM [8],inhibition of growth at 10 µM [9],inhibition of growth at 10 µM [10],inhibition of growth at 10 µM [11],inhibition of growth at 10 µM [12],inhibition of growth at 10 µM [13],inhibition of growth at 10 µM [14],inhibition of growth at 10 µM [15],inhibition of growth at 10 µM [16],inhibition of growth at 10 µM [17],inhibition of growth at 10 µM [18],inhibition of growth at 10 µM [19],inhibition of growth at 10 µM [20]
COc1cccc(NC(=O)c2cccc(-c3cc(=O)c4c(O)c(OC)c(OC)cc4o3)c2)c1,31.4%,47.7%,48%,10.6%,15.6%,24.3%,59.8%,34.7%,12.9%,23.9%,44.4%,25.4%,30.5%,-3.54%,17.6%,26.6%,26.8%,41.5%,22.6%,6.27%
COc1cc2oc(-c3cccc(C(=O)Nc4ccc5c(c4)OCO5)c3)cc(=O)c2c(OC)c1OC,26.9%,52.4%,3.72%,12.7%,17.2%,24.4%,26.9%,36.6%,22.6%,9.36%,19.1%,10.3%,42.4%,2.03%,2.37%,25.5%,47.2%,21.2%,4.94%,16.1%
COc1ccc(C(=O)Nc2cccc(-c3cc(=O)c4c(OC)c(OC)c(OC)cc4o3)c2)cc1,57.9%,71.4%,38%,33.2%,53.3%,26.9%,55.5%,72.5%,44.9%,27.7%,44.6%,42.5%,48.6%,29.7%,40.4%,35.3%,49.8%,30.1%,30.4%,23.3%
COc1ccccc1NC(=O)c1cccc(-c2cc(=O)c3c(O)c(OC)c(OC)cc3o2)c1,-3.83%,21.5%,3.74%,-0.89%,10.8%,-7.01%,26.6%,39.8%,1.56%,-0.16%,26.5%,13.9%,10.8%,-2.45%,10.8%,18.5%,3.77%,23.9%,2.77%,14.1%
COc1cc2oc(-c3cccc(C(=O)Nc4ccccc4)c3)cc(=O)c2c(OC)c1OC,11.2%,35.9%,1.91%,12.3%,11.5%,2.76%,21.9%,35.1%,17.7%,9.89%,29.8%,7.79%,24.2%,1.29%,4.34%,16.7%,35.3%,12.7%,8.87%,8.98%
COc1ccc(NC(=O)c2cccc(-c3cc(=O)c4c(O)c(OC)c(OC)cc4o3)c2)cc1,7.3%,19.2%,2.54%,49.4%,12.3%,2.39%,20.6%,16%,0.54%,26.8%,18.9%,8.74%,69%,-1.16%,-3.77%,18.7%,8.61%,8.07%,-5.05%,-5.09%
COc1cccc(C(=O)Nc2cccc(-c3cc(=O)c4c(OC)c(OC)c(OC)cc4o3)c2)c1,,,37.7%,24.6%,53.6%,,58.4%,56.1%,27.1%,36.2%,41.1%,33.9%,42.5%,19.5%,42.7%,44.1%,39.4%,28%,23.4%,17.2%
COc1cccc(C(=O)Nc2cccc(-c3cc(=O)c4c(O)c(OC)c(OC)cc4o3)c2)c1,45.6%,54.8%,33.4%,34.1%,27.9%,5.46%,56.9%,50.5%,30.9%,28.4%,39.1%,32.6%,34.2%,11.8%,33.1%,35.4%,48.9%,36.3%,33.6%,16.7%
Cc1ccc(NC(=O)c2ccc(CN3CCN(C)CC3)cc2)cc1Nc1nccc(-c2cccnc2)n1 [IMATINIB],3.2%,14.6%,-0.1%,-10.3%,47.1%,-1.1%,,6.6%,,10.6%,7.7%,17.1%,-5%,-22%,15.1%,3.8%,22.3%,10.6%,7.4%,-10%
COc1cc2oc(-c3cccc(C(=O)Nc4ccc5c(c4)OCO5)c3)cc(=O)c2c(O)c1OC,45.7%,24.1%,99.9%,10.5%,23.7%,5.22%,23.9%,2.77%,19%,44.2%,18.6%,27.3%,16%,-4.53%,7.93%,25.1%,16%,21.5%,20.9%,1.4%
